Results published in ChEMBL document CHEMBL4354826, “Structure-Based Discovery of SD-36 as a Potent, Selective, and Efficacious PROTAC Degrader of STAT3 Protein” (J Med Chem, 2019).
pIC50: −log10 of the molar value.

Experiments:
[1] = Antiproliferative activity against human MOLM16 cells assessed as reduction in cell viability incubated for 4 days by cell-titer glo luminescent assay; type: functional, cell-based; settings: MOLM16, 96 h
How it was run: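 Viability assay: cells incubated with serially diluted compounds for 4 days, viability read by CellTiter-Glo luminescence; IC50 from concentration–response.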

[2] = target: Protein cereblon/Signal transducer and activator of transcription 3 (Homo sapiens, UniProt P40763+Q96SW2); test: Protac activity at CRBN/STAT3 in human MOLM16 cells assessed as degradation of STAT3 incubated for 4 hrs by Western blot analysis; type: cell-based
Chain of Protein cereblon/Signal transducer and activator of transcription 3 (P40763 whole entry): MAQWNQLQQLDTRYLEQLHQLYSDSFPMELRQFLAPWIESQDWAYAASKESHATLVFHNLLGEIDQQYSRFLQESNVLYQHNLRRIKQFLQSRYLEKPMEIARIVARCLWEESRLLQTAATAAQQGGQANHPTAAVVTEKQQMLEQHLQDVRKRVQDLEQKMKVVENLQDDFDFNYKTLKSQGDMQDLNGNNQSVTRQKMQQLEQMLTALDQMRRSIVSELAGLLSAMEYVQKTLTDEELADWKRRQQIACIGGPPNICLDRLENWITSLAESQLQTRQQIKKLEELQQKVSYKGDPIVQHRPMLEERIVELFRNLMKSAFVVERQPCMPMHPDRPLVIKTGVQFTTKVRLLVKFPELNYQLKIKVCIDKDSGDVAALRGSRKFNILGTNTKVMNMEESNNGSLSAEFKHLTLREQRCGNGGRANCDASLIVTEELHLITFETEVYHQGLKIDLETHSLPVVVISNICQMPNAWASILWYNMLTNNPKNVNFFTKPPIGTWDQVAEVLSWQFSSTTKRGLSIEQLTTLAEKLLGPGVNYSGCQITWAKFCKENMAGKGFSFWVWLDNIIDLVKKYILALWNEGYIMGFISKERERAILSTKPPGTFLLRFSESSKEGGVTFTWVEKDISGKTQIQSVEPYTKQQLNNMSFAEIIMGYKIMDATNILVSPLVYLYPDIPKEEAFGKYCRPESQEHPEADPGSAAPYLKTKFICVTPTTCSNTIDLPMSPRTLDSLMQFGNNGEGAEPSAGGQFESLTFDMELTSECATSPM
Chain of Protein cereblon/Signal transducer and activator of transcription 3 (Q96SW2 whole entry): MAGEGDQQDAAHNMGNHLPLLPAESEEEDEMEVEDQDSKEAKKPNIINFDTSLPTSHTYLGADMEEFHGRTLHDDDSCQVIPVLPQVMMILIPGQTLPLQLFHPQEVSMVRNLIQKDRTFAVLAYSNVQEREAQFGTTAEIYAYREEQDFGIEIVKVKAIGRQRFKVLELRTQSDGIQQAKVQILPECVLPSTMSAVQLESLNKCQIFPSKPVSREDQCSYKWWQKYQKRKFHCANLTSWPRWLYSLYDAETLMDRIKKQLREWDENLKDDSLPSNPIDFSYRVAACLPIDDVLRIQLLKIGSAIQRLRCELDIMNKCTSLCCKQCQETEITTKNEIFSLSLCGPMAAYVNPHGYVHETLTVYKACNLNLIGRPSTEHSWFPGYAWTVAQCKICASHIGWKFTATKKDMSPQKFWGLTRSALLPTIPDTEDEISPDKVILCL
How it was run: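 Molm-16 cells treated 4 h with serially diluted compound. Lysates immunoblotted (SDS–PAGE, PVDF, 5% blocker/TBST, chemiluminescence) for total STAT3 and pSTAT3 Y705. DC50 taken as the concentration reducing total STAT3 by 50%.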

| Compound | pIC50 [1] | DC50 [2] [nM] |
| --- | --- | --- |
| NC(=O)CC[C@H](NC(=O)[C@@H]1CC[C@@H]2CCN(C(=O)CCCCCC#Cc3ccc4c(c3)CN(C3CCC(=O)NC3=O)C4=O)C[C@H](NC(=O)c3cc4cc(C(F)(F)P(=O)(O)O)ccc4[nH]3)C(=O)N21)C(=O)NC(c1ccccc1)c1ccccc1 (some centres undefined) | 6.98 | 410 |
| NC(=O)CC[C@H](NC(=O)[C@@H]1CC[C@@H]2CCN(C(=O)CC(=O)N3CCC(C#Cc4cccc5c4CN(C4CCC(=O)NC4=O)C5=O)CC3)C[C@H](NC(=O)c3cc4cc(C(F)(F)P(=O)(O)O)ccc4[nH]3)C(=O)N21)C(=O)NC(c1ccccc1)c1ccccc1 (some centres undefined) | 7.17 | 380 |
| NC(=O)CC[C@H](NC(=O)[C@@H]1CC[C@@H]2CCN(C(=O)CCCCCCCc3cccc4c3CN(C3CCC(=O)NC3=O)C4=O)C[C@H](NC(=O)c3cc4cc(C(F)(F)P(=O)(O)O)ccc4[nH]3)C(=O)N21)C(=O)NC(c1ccccc1)c1ccccc1 (some centres undefined) | 7.20 | 160 |
| NC(=O)CC[C@H](NC(=O)[C@@H]1CC[C@@H]2CCN(C(=O)CCCCCC#Cc3ccc4c(c3)C(=O)N(C3CCC(=O)NC3=O)C4)C[C@H](NC(=O)c3cc4cc(C(F)(F)P(=O)(O)O)ccc4[nH]3)C(=O)N21)C(=O)NC(c1ccccc1)c1ccccc1 (some centres undefined) | 6.15 | 360 |
| NC(=O)CC[C@H](NC(=O)[C@@H]1CC[C@@H]2CCN(C(=O)CCCCC#Cc3cccc4c3CN(C3CCC(=O)NC3=O)C4=O)C[C@H](NC(=O)c3cc4cc(C(F)(F)P(=O)(O)O)ccc4[nH]3)C(=O)N21)C(=O)NC(c1ccccc1)c1ccccc1 (some centres undefined) | 7.11 | 260 |
| NC(=O)CC[C@H](NC(=O)[C@@H]1CC[C@@H]2CCN(C(=O)c3cnn(CCCC#Cc4cccc5c4CN(C4CCC(=O)NC4=O)C5=O)c3)C[C@H](NC(=O)c3cc4cc(C(F)(F)P(=O)(O)O)ccc4[nH]3)C(=O)N21)C(=O)NC(c1ccccc1)c1ccccc1 (some centres undefined) | 6.62 | 180 |
| NC(=O)CC[C@H](NC(=O)[C@@H]1CC[C@@H]2CCN(C(=O)CCN3CCC(C#Cc4cccc5c4CN(C4CCC(=O)NC4=O)C5=O)CC3)C[C@H](NC(=O)c3cc4cc(C(F)(F)P(=O)(O)O)ccc4[nH]3)C(=O)N21)C(=O)NC(c1ccccc1)c1ccccc1 (some centres undefined) | 6.44 | 2470 |
| NC(=O)CC[C@H](NC(=O)[C@@H]1CC[C@@H]2CCN(C(=O)CCCn3cc(C#Cc4cccc5c4CN(C4CCC(=O)NC4=O)C5=O)cn3)C[C@H](NC(=O)c3cc4cc(C(F)(F)P(=O)(O)O)ccc4[nH]3)C(=O)N21)C(=O)NC(c1ccccc1)c1ccccc1 (some centres undefined) | 6.63 | 250 |
| NC(=O)CC[C@H](NC(=O)[C@@H]1CC[C@@H]2CCN(C(=O)CCCCCCNc3cccc4c3CN(C3CCC(=O)NC3=O)C4=O)C[C@H](NC(=O)c3cc4cc(C(F)(F)P(=O)(O)O)ccc4[nH]3)C(=O)N21)C(=O)NC(c1ccccc1)c1ccccc1 (some centres undefined) | 7.23 | 90 |
| NC(=O)CC[C@H](NC(=O)[C@@H]1CC[C@@H]2CCN(C(=O)N3CCC(CCC#Cc4cccc5c4CN(C4CCC(=O)NC4=O)C5=O)CC3)C[C@H](NC(=O)c3cc4cc(C(F)(F)P(=O)(O)O)ccc4[nH]3)C(=O)N21)C(=O)NC(c1ccccc1)c1ccccc1 (some centres undefined) | 7.00 | 180 |
| NC(=O)CC[C@H](NC(=O)[C@@H]1CC[C@@H]2CCN(C(=O)CCCCCCCCC#Cc3cccc4c3CN(C3CCC(=O)NC3=O)C4=O)C[C@H](NC(=O)c3cc4cc(C(F)(F)P(=O)(O)O)ccc4[nH]3)C(=O)N21)C(=O)NC(c1ccccc1)c1ccccc1 (some centres undefined) | 7.38 | 150 |
| NC(=O)CC[C@H](NC(=O)[C@@H]1CC[C@@H]2CCN(C(=O)CCCCCCC#Cc3cccc4c3CN(C3CCC(=O)NC3=O)C4=O)C[C@H](NC(=O)c3cc4cc(C(F)(F)P(=O)(O)O)ccc4[nH]3)C(=O)N21)C(=O)NC(c1ccccc1)c1ccccc1 (some centres undefined) | 7.60 | 90 |
